Measured values reported in the EternaBench riboswitch data.

System: MS2 coat protein
Experiment: apparent Kd, MS2 coat protein; higher = weaker binding; RNA-MaP array; FMN 200 µM where present
In short: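 The apparent Kd is reported as the median of filtered per-cluster binding-curve fits. To get these curves, designs transcribed by stalled E. coli RNA polymerase on Illumina sequencing-chip clusters were titrated with SNAP-549-labelled MS2 coat protein from 0.7 or 1.5 nM, doubling to 3 µM. Titrations were run without and then with constant ligand in 100 mM Tris-HCl pH 7.5, 80 mM KCl, 4 mM MgCl2, BSA, DTT, yeast tRNA and Tween-20, and green signal was normalised to red-channel RNA signal and control-cluster median Fmax.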

[1] = designed as: ON switch for flavin mononucleotide, no ligand
[2] = ligand present: flavin mononucleotide, designed as: ON switch for flavin mononucleotide
[3] = designed as: OFF switch for flavin mononucleotide, no ligand
[4] = ligand present: flavin mononucleotide, designed as: OFF switch for flavin mononucleotide

Sequence	apparent Kd [1] [nM]	apparent Kd [2] [nM]	apparent Kd [3] [nM]	apparent Kd [4] [nM]
GCAACGCCUGACAUGAGGAUCACCCAUGUUAGAUUGUUAUGUCAGGAUAUUGUCUAGAAACUAGACAAGAAGGGAUGCGUUGCU	304	21.8		
ACCUUACAUGAGGAUCACCCAUGUCAGGAUAUCUCGGGCGACCGAGGGCCGGCCGCCCAGAGAAGGGACGAGGA			12.5	13.9
AUUUUACAUGAGGAUCACCCAUGUUUUGGUGGAUCAGGAUAUAAAUUGAAUGAGUUUUAGUUAGAAGGGAUAUUUA	67.2	99		
GCCAUCGCAUGAGGAUAUGCUCCGGUUUCCGGAGCAGAAGGCAUGUCGUAAGACAUGAGGAUCACCCAUGUAGUCAAGAUGGCA	912	41.5		
UUUUAACAUGAGGAUCACCCAUGUGAGGAUAUCGAAAUUUAUAUUAAUAUUUUUAUUACGAGAAGGCACAUUUU			73.5	69.8
CUAUGCGGAAUAGGAUAUUCGUUCAUGAGGAUAGAAGAAGGGUUACAUGAGGAUCACCCAUGUAUGCACAUGAGGAUCCCUUAG			252	228
AUCCUGCGAGGAUAUACAUAGUUUUUUUCGUUUUGUCUCGAACAUGAGGAUCACCCAUGUAGAAGGUGCUUCAC			71.5	66.9
GUUACAUGAGGAUCACCCAUGUAUGUGUGGGAGUAAGUGUCUUAGGAUAUCUAUGAUUUAAAUUAAGAGAAGGAAGAUUGUUGU	101	117		
GGAGUACAUGAGGAUCACCCAUGUUGGAACGAAGUAGGAUAUGUACAAUAUUAAAUAAAAACAGAAGGACUAAUAA	62.4	39		
UAUUUAUUAGAGAAGGUACAUACAAUUAACAACAUACAUGAGGAUCACCCAUGUUGGUGAAUAAGUAAGGAUAUUUAAUACUUU			31.3	17.6
AUCAGCACGUCAGGAUAUACGUCACUGCGUCAGCAGUGUGGUAAGAUCACAUGAGGAUCACCCAUGUAGAAGGGACGAGCUGAU			14.1	317
GCGAUUUUGUAAGGAUAUACACGAGUUUUAAGUGUAGAAGGUGCUUACAUGAGGAUCACCCAUGUAUAAAUGUAUAAUAGUCGC	9.14	8.18		
UUGGACGUCGUAGGAUCUGUAGGAUAUUCCUACAUGAGGAUCACCCAUGUUGACAUGGAAGAAGGACAGAAGGACGAUGUCCAU	6.35	3.7		
UCACGGGAUUGAGGAUAUAUAUUUAUUAUUUUAAUAGAAGGCAAAGAGUUAGUUUUUUCACUAUACAUGAGGAUCACCCAUGUU			33.4	30.5
CAGCUGAAAGUCAGGAUAUCUAGAGCCUCGGCUCUAGAGAAGGGACAUGAGGAUCACCCAUGUCACUCCAGCUG			18.4	20
UGGUACUAGGGAGGAUAUGGGAAGAUACAUGAGGAUCACCCAUGUUUAAGAAUGCCGAGAGGCAACUAGAAGGCCCUUGUACCU	444	19.3		
CGCAAACAUGAGGAUCACCCAUGUGAGGAUAUGUGAGCACGAGAAAGAUAAAGUGAGCACAGAAGGCACAAGCG			60.4	62.9
CCAGGCUUCGAGAAGGACAUGAGGAUCACCCAUGUGCGUGUAAAACAGCCGUGAGGCUGCAUCAUGUAGGAUAUCGGAGUCUGC			293	88.9
AUAAAACAUGAGGAUCACCCAUGUCAACAAAGUCGAGGAUAUGGGCAAAUAAAAUAAGAACCAGAAGGCGAAUAUU	223	48		
AAAAAAAAAACUCAGGAUAUAGAUCGUUGAACAUGAGGAUCACCCAUGUAGUGAAAAGCGAAAAACUAGAAGGGAGGAAAAAAAAA	28.9	19.8		
ACACCACAUGAGGAUCACCCAUGUAAAGCGUAGCAAGGAUAUGGGCACGGAUAAUUCCGAUCAGAAGGUGUAACGU	51.2	118		
AAUAUACAUGAGGAUCACCCAUGUUUUGGUGCAUGAGGAUAUAAAAACAAUUACAUAAAGUUAGAAGGCAUGAAUA	54.9	47.9		
AAAGACAGACAUGAGGAUCACCCAUGUUAUGAAGAUACUGGGAGAAGGGCGAUUGCAAAGCAAUCGCAGGAUAUUCGUAUUGUC	92.2	15.6		
UGUGCUGAAGGAUAUGCGUAAUCUCGGUGACGAGUAGAUCUACAUGAGGAUCACCCAUGUAGAAGGUCAGUACU			17.8	18.9
ACGUCGAGCCAGAAGGCAACAUGAGGAUCACCCAUGUAGUCCGGCUCGUGUUGAGGAUAUGGCACCCGCGCUGAAGGCGCAGGU			5.43	7.55
GCUGUAUAUGAGAAGGCGAUCAUGAAACAUGAUCGAGGAUAUCAUGUAAACAUGAGGAUCACCCAUGUAUGGGUAUUAAGCAGC	280	46.6		
CGCAUAUAUGUAAGGAUAUCUGCUUCGCAGAGGCAAGAGAAGGUACAUGAGGAUCACCCAUGUAUUUAAGGCGG			22.6	25.6
AUGAGUAAAGCAGGAUAUCUAUUGUCUCUGUAACAUGAGGAUCACCCAUGUAGAGAAGGGCUAAUUCUUACUCUUCGGAGUUGA			10.5	10.1
